High-throughput results as filed in PubChem.
Compounds with a hit are over-represented: about 0.95% of the library has one in this group of screens.
SUMO HTRF inh = inhibitors of in vitro SUMOylation cascade, primary screen, biochemical, HTRF, uHTS; SUMO-conjugating enzyme UBC9 (Homo sapiens), P63279; HTRF SUMOylation assay, SAE1/SAE2 + UBC9; AID 2006, 2009; 0.36% of 290,000 active; inhibition, % at 35 µM; in the data active = inhibition above about 50%, passing the limit was not always enough
p97 inhibitor = inhibitors of human p97 ATPase, primary screen, biochemical. 0.42% of 220,000 active. Transitional endoplasmic reticulum ATPase (Homo sapiens), P55072. recombinant p97 ATPase, Kinase-Glo ATP luminescence, 3 h. inhibition, % at 8 µM; in the data active = inhibition above about 15%
G6PDH counter = L. mesenteroides G6PDH inhibitors, counter-screen for G6PDH-coupled screening assays, biochemical, Leuconostoc mesenteroides enzyme. inhibition, % at 5 µM. glucose-6-phosphate dehydrogenase [Leuconostoc mesenteroides]. 0.12% of 200,000 active. AID 1020, 2008. Purified L. mesenteroides G6PDH, diaphorase/resazurin coupled fluorescence, 45 min; in the data active = inhibition above about 50%
Diaph inh CS = diaphorase inhibitors and chemical oxidizers, primary screen, counter-screen for diaphorase-coupled primary assays, biochemical, uHTS, resorufin fluorescence; diaphorase resazurin-to-resorufin fluorescence, NADH, 16 min; bacterial (C. kluyveri) enzyme, not human; inhibition, % at 20 µM; 0.69% of 190,000 active; AID 1217, 2008;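 active = primary screen inhibition at 20 µM above a set limit, cut at about 50% in these data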
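System: Diaphorase enzyme from Clostridium kluyveri | Amount: Enzyme working solution with 0.14 U/mL diaphorase | Benchmarks: No-NADH positive control and DMSO neutral control | Signal: Fluorescence of resorufin formed from resazurin, Ex 544/Em 590 nm | Schedule: 16-min room-temperature incubation before reading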
HKDC1 inh = HKDC1 hexokinase inhibitors, primary screen, biochemical, fluorescence, uHTS; Q2TB90; recombinant HKDC1, G6PDH/diaphorase resazurin coupled fluorescence; inhibition, % at 20 µM; 0.16% of 340,000 active;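 active = inhibition above about 35% when tested at 20 µM, limit read from the data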
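Material: recombinant HKDC1 hexokinase; Amount: HKDC1 at 5 µg/mL; Medium: Tris pH 8.0 buffer with MgCl2, Tween-20, BSA, BME; Schedule: 90 min reaction incubation at room temperature, dark; Technique: coupled resazurin fluorescence, excitation 525 nm, emission 613 nm.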
Hits are given with their value; – = inactive; ? = inconclusive; · = not tested or not shown.

SMILES	SUMO HTRF inh	p97 inhibitor	G6PDH counter	Diaph inh CS	HKDC1 inh
N=C1/C(=C\c2ccc(-c3ccc(C(=O)O)cc3)o2)C(=O)N=C2SC=C(c3ccccc3)N12	–	–	·	·	40
O=C(COC(=O)C12CC3CC(CC(C3)C1)C2)Nc1ccc2[nH]c(=O)[nH]c2c1	–	·	·	·	–
CCCc1nc2oc(C(=O)OCC)c(N)c2c2c1COC(C)(C)C2	–	–	–	–	–
CC(=O)c1ccc(N(CC(=O)NCc2ccc3c(c2)OCO3)C(=O)c2csnn2)cc1	–	·	·	·	–
CCc1c(C)c(C#N)c2nc3ccccc3n2c1NCCN(C)C	–	–	–	–	–
Cc1ccc(CNC(=O)c2cc3c(=O)n4ccccc4nc3n(Cc3ccco3)c2=N)cc1	–	·	–	90	–
O=[N+]([O-])c1ccc(O)c2cccnc12	–	–	–	–	–
O=C(CCN1C(=O)c2ccccc2S1(=O)=O)Nc1ccc(F)c(F)c1F	·	·	·	·	–
O=C(N/N=C/c1cc(Br)ccc1O)c1ccncc1	–	–	·	·	–
O=C(CSc1nccc(=O)[nH]1)NC1CCCC1	–	·	·	·	–
COc1ccc(C(=O)NC2=Nc3ccccc3N=C(C)C2c2ccccc2)cc1 (centres undefined)	–	–	·	·	–
Oc1ccc(Br)cc1C=Nc1ccc2c3c(cccc13)CC2	–	–	–	67	–
CC(/C=N/n1c(-c2cc(C)[nH]n2)n[nH]c1=S)=C\c1ccccc1	–	–	–	51	–
Cc1ccccc1NCc1ccc(O)c2ncccc12	–	–	–	92	–
CC(=O)Oc1ccc2cc(-c3nc4ccccc4n3C)c(=O)oc2c1	56	–	–	–	–
O=C(Nc1nnc(-c2ccccc2SCc2ccccc2F)s1)Nc1ccccc1F	52	–	–	–	–
C(=NN=C(NN=Cc1cccs1)NN=Cc1cccs1)c1cccs1	·	·	·	·	–
CCCCCC(=O)Nc1ccc(C(=O)COC(=O)c2ccccn2)cc1	·	·	·	·	–
O=c1oc2c(O)c(O)cc3c(=O)oc4c(O)c(O)cc1c4c23	?	–	–	86	54
Cc1occc1C(=O)N/N=C/c1cnn(C)c1C	–	–	–	60	–
COc1cc(NC(=O)C2CC(c3ccc(Cl)cc3)=NO2)cc(OC)c1OC (centres undefined)	–	·	·	·	–
COc1ccc(Br)cc1C1CC(=O)N2CN(Cc3ccccc3)CSC2=C1C#N (centres undefined)	–	–	–	56.8	–
C/C(=N\NC(=O)c1cc(-c2cccc(OC(C)C)c2)nc2ccccc12)c1cccnc1	–	·	·	·	–
Nn1cc(-c2ccccc2)nc1SCC(=O)N1CCN(S(=O)(=O)c2ccc(Cl)cc2)CC1	–	–	–	54.4	–
COc1ccc(C(=O)NC(=S)NNC(=O)c2cnccn2)cc1OC	–	–	–	74	–
SMILES	SUMO HTRF inh	p97 inhibitor	G6PDH counter	Diaph inh CS	HKDC1 inh
C#CCNC(=O)C1=C[C@@H](c2ccccc2)C[C@@H](OCc2ccc(CO)cc2)O1	–	–	–	56	–
CC1=C(C#N)C(=O)NC(=O)/C1=C\c1ccc(-c2ccc(C)cc2[N+](=O)[O-])o1	·	–	–	57	–
CC1=[N+]([O-])C(C)(C)N(O)C1(C)C	–	–	·	·	–
COc1cc(C2Nc3ccc4ncccc4c3C3=C2C(=O)CC(C)(C)C3)cc(OC)c1O (centres undefined)	–	–	–	–	–
O=C1N(Cc2ccccc2)c2ccc(Cl)cc2C12OCCO2	–	·	·	·	–
COc1ccc(CCNS(=O)(=O)c2ccc(Cl)cc2)cc1OC	–	·	·	·	–
O=C1NC2=C(C(=O)CCC2)C(c2ccc([N+](=O)[O-])cc2)N1 (centres undefined)	–	·	·	·	–
NCC(O)c1ccc(O)c(O)c1 (centres undefined)	·	·	·	·	–
CN(CCO)c1cc(N2CCC3(CC2)OCCO3)c2nonc2c1[N+](=O)[O-]	–	–	–	–	–
CC1(C)Cc2ccccc2C(Nn2cnnc2)=N1	–	–	–	–	–
Cc1csc(NS(=O)(=O)c2cccc([N+](=O)[O-])c2)n1	–	–	–	67.3	–
